Rows were chosen to be rich in hits. Some 3.1% of all compounds tested hit in one or more screens of this group.
SENP6 block: SENP6 protease inhibitors, primary screen, biochemical, luminescence, uHTS | Sentrin-specific protease 6 (Homo sapiens), Q9GZR1 | Recombinant SENP6 catalytic domain, aminoluciferin luminescence | inhibition, % at 10 µM | 1.8% of 330,000 active;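 active means inhibition above about 50% at the single tested dose, limit read from the data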;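 further: plate controls were DMSO wells with enzyme for no effect and DMSO wells lacking enzyme for full effect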
SENP7 inh: SENP7 protease inhibitors, primary screen, biochemical, luminescence, uHTS | Sentrin-specific protease 7 (Homo sapiens), Q9BQF6 | recombinant SENP7, Z-RLRGG-aminoluciferin luminescence, 40 min | inhibition, % at 5 µM | 1.5% of 330,000 active | AID 434973, 2010;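 active means inhibition above about 50% at the single test dose, limit read from the data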;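 further: plate controls were DMSO with enzyme for no effect and no enzyme buffer wells for full effect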
SENP8 block-1: human SENP8 protease inhibitors, primary screen, biochemical, fluorescence, Nedd8 protein substrate, uHTS. Sentrin-specific protease 8 (Homo sapiens), Q96LD8. recombinant SENP8. inhibition, % at 20 µM. 0.64% of 360,000 active; in the data active means inhibition mostly above about 40%, no sharp cut-off; inactive means mostly below about 27%
UBC13 polyUb: UBC13 polyubiquitin chain formation inhibitors, primary screen, biochemical, TR-FRET, uHTS | inhibition, % at 20 µM | Ubiquitin-conjugating enzyme E2 N (Homo sapiens), P61088 | 0.47% of 330,000 active; in the data active means inhibition above about 45%, passing the limit was not always enough
Apaf-1 inh: inhibitors of human Apaf-1 apoptosome, primary screen, biochemical, DEVD-Rh110 fluorescence, uHTS; reconstituted apoptosome caspase-3 activity; AID 489030, 2010; Apoptotic protease-activating factor 1 (Homo sapiens), O14727; inhibition, % at 20 µM; 0.71% of 330,000 active; active means inhibition of at least 40% at 20 µM;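 further: plate controls were DMSO wells for no effect and DEVD-CHO caspase inhibitor wells for full effect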
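System – cell-free apoptosome with Apaf-1, procaspase-3 and caspase-9 · Buffer or medium – pH 7.5 Hepes buffer with CHAPS, BSA, DTT · Also added – cytochrome c with DEVD-Rh110 · Times – 30 min compound preincubation, 50 min activation, room temperature · Technique – Rh110 fluorescence intensity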
SENP8 block-2: SENP8 protease inhibitors, primary screen, biochemical, luminescence; 1.2% of 330,000 active; purified SENP8, Z-RLRGG-aminoluciferin cleavage; Sentrin-specific protease 8 (Homo sapiens), Q96LD8; inhibition, % at 10 µM; in the data active means inhibition above about 50%
* = called active by the depositor; i = inactive; nt = no result given.

SMILES	SENP6 block	SENP7 inh	SENP8 block-1	UBC13 polyUb	Apaf-1 inh	SENP8 block-2
COc1ccccc1CNc1nc(NCc2ccc3occc3c2)c2sccc2n1	nt	nt	-47.5	nt	nt	nt
CC(C)(C)OC(=O)NCCC(=O)N/N=C/c1cccc2cccnc12	-12.6	7.9	22.0	-15.3	-9.3	-3.4
Nc1nonc1-n1nnc(C(=O)N/N=C/c2ccco2)c1CSc1ccc(Cl)cc1	nt	nt	-53.9	nt	nt	nt
COc1cc2c(cc1OC)CN(CC(=O)Nc1cccc([N+](=O)[O-])c1)CC2	25.0	10.5	-61.3	1.0	32.1	10.5
CC1=C(C(=O)N(C(C)C)C(C)C)CC(CC(=O)NC2CC2)C(=O)N1Cc1ccc(F)cc1 (stereo not drawn)	nt	nt	13.3	nt	nt	nt
O=[N+]([O-])c1ccccc1/C=N/OCc1ccccc1	32.4	0.0	18.8	2.1	11.7	10.0
C#CCOCCOCCOCCNc1nc(N2CCN(C(=O)[C@H](Cc3ccc(O)cc3)n3cc([C@@H](N)C(C)CC)nn3)CC2)nc(N2CCN(C(=O)[C@H](Cc3cc4ccccc4[nH]3)n3cc([C@@H](N)Cc4ccc(O)cc4)nn3)CC2)n1 (stereo partly drawn)	-12.3	-11.8	nt	77.7*	55.6*	-1.8
CCOC(=O)c1sc(N=NC2=C(O)CCCC2=O)c(C(=O)OCC)c1C	2.8	3.0	52.7*	-115.7	25.8	-0.1
O=C(CSc1nnc(SCc2ccccc2)s1)N/N=C/c1c(Cl)cccc1Cl	-15.1	-4.3	20.5	-8.0	21.7	-16.0
O=S(c1ccc2ccccc2c1)c1cnns1 (stereo not drawn)	-4.2	2.7	43.6*	7.5	-0.3	1.1
Cc1ccc(NC2=C/C(=N/S(=O)(=O)c3cccs3)c3ccccc3C2=O)cc1C	nt	nt	60.6*	nt	nt	nt
CC(=O)Nc1cccc(-c2cc(NC(C)=O)c3ncc(-c4ccc(C(C)=O)cc4)n3c2)c1	nt	nt	-485.0	nt	nt	nt
O=[N+]([O-])c1cc(Cl)cc(/C=N/Nc2nc3ccccc3s2)c1O	54.4*	-5.8	13.7	-54.0	2.9	45.3
CC1CCN(C(=O)CSc2nnc(Cn3c(=O)sc4ccccc43)n2C)CC1	-5.0	0.4	8.1	7.7	42.6*	1.3
COCCNC(=O)C1(C)CCCN(C(=O)c2ccco2)C1 (stereo not drawn)	nt	nt	11.8	nt	nt	nt
CN1C=CC=C/C1=C1\SC(=S)N(c2ccccc2)C1=O	13.8	12.0	44.4*	-38.9	4.7	5.9
COc1ccc(C[C@H]2CN3C(=NC[C@@H]3Cc3ccccc3)N2C[C@H](C)NC(=O)CCC2CCCCC2)cc1	-18.9	6.1	nt	17.4	51.6*	-11.6
COc1ccc(SCC(=O)Nc2ccccc2Cl)cc1	-2.1	-6.7	7.7	2.6	-2.7	-4.2
O=C(Nc1ccc2c(c1)OCCO2)C(c1ccncc1)n1c(=O)c(-c2cc3ccccc3[nH]2)nc2ccccc21 (stereo not drawn)	nt	nt	-394.1	nt	nt	nt
Cc1[nH]n(-c2ccccc2)c(=O)c1N=Nc1ccc2c(c1)OCO2	-6.3	2.1	46.0*	-72.2	-10.0	2.5
c1ccc(-c2c(-c3ccccc3)n(Cc3ccco3)c3ncnc(NCCCn4ccnc4)c23)cc1	-14.5	1.4	-490.7	21.4	41.6*	-14.5
Cc1nnc(N/N=C\c2ccc(-c3cccc(C(=O)O)c3)o2)n1N	52.4*	4.7	-360.1	-8.7	-0.4	25.3
C/C(=N\NC(=O)c1cc(Cl)ccc1O)c1ccc(Br)s1	79.0*	48.7	-167.9	15.7	8.4	74.0*
O=C(NCc1nc(-c2ccc(Cl)cc2)no1)c1ccco1	-2.0	2.6	-1.0	-2.6	6.9	-7.5
O=C(COC(=O)Cc1ccc(Cl)c(Cl)c1)NCCc1ccccc1	nt	nt	14.1	nt	nt	nt
Cc1cc(C)cc(C(=O)O/N=C(\N)c2ccc(Br)cc2)c1	-3.6	0.1	7.7	3.6	-8.5	-5.3
CCOc1ccc(C=NNc2ccc(S(=O)(=O)Nc3ccccc3C(=O)O)cc2[N+](=O)[O-])cc1OC	-33.8	-3.6	51.8*	-128.3	6.2	-7.6
CN1CCN(C(=O)C[C@@H]2C=C[C@H](NS(=O)(=O)c3cccc(F)c3)[C@@H](CO)O2)CC1	nt	nt	16.5	nt	nt	nt
O=C(Nc1cccc(Cl)c1)c1cc(N=Nc2ccc([N+](=O)[O-])cc2Cl)ccc1O	-1.4	7.4	43.1*	-104.7	34.7	13.7
Cc1ccc(S(=O)(=O)N2C[C@H]3C(=O)C[C@@H](c4ccccc4)N(S(=O)(=O)c4ccc(C)cc4)[C@H]3C[C@H]2c2ccccc2F)cc1	nt	nt	16.8	nt	nt	nt

Assay outcomes from PubChem BioAssay.
